Source: ChEMBL document CHEMBL1137684, “Examination of growth inhibitory properties of synthetic chalcones for which antibacterial activity was predicted” (2009)
Values after ≈ are worked out from the molar mass of the structure shown. Active and inactive are the calls of the source. No rule for the calls is given here.

Experiments:
Staphylococcus aureus [1] = assay: Antibacterial activity against Staphylococcus aureus Rosenbach 209 after 24 hrs by serial dilution method; assay type: functional; conditions: Rosenbach 209, 24 h
How it was run: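 Serial dilution of each chalcone in meat-peptone broth in tubes. Each tube was inoculated with bacterial suspension at 10⁵ cells/ml and incubated at 37 °C for 24 h. MIC was the lowest dilution with no visible growth compared with inoculated drug-free broth.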

Escherichia coli = assay: Antibacterial activity against Escherichia coli WF+; assay type: functional, organism-based
Staphylococcus aureus [2] = assay: Antibacterial activity against Staphylococcus aureus Rosenbach 209 after 48 hrs by agar well diffusion method; assay type: functional; also: test concentration or dose not given here
How it was run: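 Agar-well diffusion on meat-peptone agar. Read-out was the diameter of the inhibition zone, with ≥15 mm taken as active. Pure solvent served as the control.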

Row | Compound | MIC (Staphylococcus aureus [1]) | Activity (Escherichia coli) | diameter of the inhibition zone (DIZ) (Staphylococcus aureus [2])
1 | Cc1ccc(/C=C/C(=O)c2ccccc2)cc1 | 500 µg/mL (≈ 2250 µM) | inactive | 0 mm
2 | O=C(/C=C/C=C/c1ccccc1)c1ccccc1 | 500 µg/mL (≈ 2130 µM) | inactive | 0 mm
3 | COc1cc(/C=C/C(=O)c2cc(OC)c(OC)c(OC)c2)ccc1O | 500 µg/mL (≈ 1450 µM) | inactive | 0 mm
4 | COc1cc(/C=C/C(=O)/C=C/c2cc(OC)c(OC)c(OC)c2)cc(OC)c1OC | 250 µg/mL (≈ 603 µM) | inactive | 0 mm
5 | COc1cc(C(=O)/C=C/C=C/c2ccccc2)cc(OC)c1OC | 500 µg/mL (≈ 1540 µM) | inactive | 19 mm
6 | COc1ccc(/C=C/C(=O)c2cc(OC)c(OC)c(OC)c2)cc1O | 500 µg/mL (≈ 1450 µM) | inactive | 0 mm
7 | O=C(/C=C/c1ccccc1O)c1ccccc1 | 62.5 µg/mL (≈ 279 µM) | inactive | 22 mm
8 | O=C(/C=C/c1ccc([N+](=O)[O-])cc1)c1ccc(Cl)cc1 | 250 µg/mL (≈ 869 µM) | inactive | 17 mm
9 | COc1cc(C(=O)/C=C/c2ccccc2)cc(OC)c1OC | 250 µg/mL (≈ 838 µM) | inactive | 0 mm
10 | COc1cc(C(=O)/C=C/c2ccc(NC(C)=O)cc2)cc(OC)c1OC | 500 µg/mL (≈ 1410 µM) | inactive | 0 mm
11 | COc1cc(C(=O)/C=C/c2cccc(O)c2)cc(OC)c1OC | 500 µg/mL (≈ 1590 µM) | inactive | 0 mm
12 | COc1ccc(/C=C/C(=O)c2ccc(Cl)cc2)cc1O | 62.5 µg/mL (≈ 216 µM) | inactive | 0 mm
13 | COc1ccc(/C=C/C(=O)c2ccc(Cl)cc2)cc1 | 500 µg/mL (≈ 1830 µM) | inactive | 0 mm
14 | CC(=O)Nc1ccc(/C=C/C(=O)c2ccccc2)cc1 | 500 µg/mL (≈ 1880 µM) | inactive | 0 mm
15 | O=C(/C=C/c1ccccc1O)c1ccc(Cl)cc1 | 125 µg/mL (≈ 483 µM) | inactive | 20 mm
16 | O=C(/C=C/c1ccc(O)c(O)c1)c1ccc(Cl)cc1 | 125 µg/mL (≈ 455 µM) | inactive | 19 mm
17 | N#Cc1ccc(/C=C/C(=O)c2ccccc2)cc1 | 500 µg/mL (≈ 2140 µM) | inactive | 16 mm
18 | COc1cc(/C=C/C(=O)c2ccccc2)ccc1O | 500 µg/mL (≈ 1970 µM) | inactive | 0 mm
19 | COc1cc(C(=O)/C=C/c2ccc(O)cc2)cc(OC)c1OC | 500 µg/mL (≈ 1590 µM) | inactive | 0 mm
20 | CC(=O)Nc1ccc(/C=C/C(=O)c2ccc(Cl)cc2)cc1 | 500 µg/mL (≈ 1670 µM) | inactive | 0 mm
21 | O=C(/C=C/c1cccc(O)c1)c1ccc(Cl)cc1 | 125 µg/mL (≈ 483 µM) | inactive | 25 mm
22 | COc1cccc(/C=C/C(=O)c2ccc(Cl)cc2)c1O | 250 µg/mL (≈ 866 µM) | inactive | 0 mm
23 | O=C(/C=C/C=C/c1ccccc1)c1ccc(Cl)cc1 | 500 µg/mL (≈ 1860 µM) | inactive | 0 mm
24 | CN(C)c1ccc(/C=C/C(=O)c2ccc(Cl)cc2)cc1 | 500 µg/mL (≈ 1750 µM) | inactive | 0 mm
25 | O=C(/C=C/c1ccccc1)c1ccccc1 [CHALCONE] | 125 µg/mL (≈ 600 µM) | inactive | 29 mm
26 | O=C(/C=C/c1ccc(Cl)cc1)/C=C/c1ccc(Cl)cc1 | 250 µg/mL (≈ 825 µM) | inactive | 0 mm

Row | Compound | MIC (Staphylococcus aureus [1]) | Activity (Escherichia coli) | diameter of the inhibition zone (DIZ) (Staphylococcus aureus [2])
27 | COc1cc(C(=O)/C=C/c2ccc(N(C)C)cc2)cc(OC)c1OC | 500 µg/mL (≈ 1460 µM) | inactive | 0 mm
28 | O=C(/C=C/c1cccc(O)c1)c1ccccc1 [3-HYDROXY CHALCONE] | 250 µg/mL (≈ 1110 µM) | inactive | 20 mm
29 | O=C(/C=C/c1cc([N+](=O)[O-])ccc1O)c1ccc(Cl)cc1 | 500 µg/mL (≈ 1650 µM) | inactive | 0 mm
30 | COc1cc(C(=O)/C=C/c2ccc(Cl)cc2)cc(OC)c1OC | 62.5 µg/mL (≈ 188 µM) | inactive | 0 mm
31 | COc1cc(/C=C/C(=O)c2ccc(Cl)cc2)ccc1O | 250 µg/mL (≈ 866 µM) | inactive | 21 mm
32 | O=C(/C=C/c1ccc(Cl)cc1)c1ccc(Cl)cc1 [4',4-DICHLOROCHALCONE] | 500 µg/mL (≈ 1800 µM) | inactive | 0 mm
33 | COc1cccc(/C=C/C(=O)c2ccccc2)c1O | 125 µg/mL (≈ 492 µM) | inactive | 19 mm
34 | COc1ccc(/C=C/C(=O)c2ccccc2)cc1O | 250 µg/mL (≈ 983 µM) | inactive | 0 mm
35 | Cc1ccc(/C=C/C(=O)c2ccc(Cl)cc2)cc1 | 500 µg/mL (≈ 1950 µM) | inactive | 0 mm
36 | COc1cc(C(=O)/C=C/c2ccc(C#N)cc2)cc(OC)c1OC | 62.5 µg/mL (≈ 193 µM) | inactive | 0 mm
37 | O=C(/C=C/c1ccc(Cl)cc1)c1ccccc1 [4-CHLORO CHALCONE] | 500 µg/mL (≈ 2060 µM) | inactive | 0 mm
38 | O=C(/C=C/c1ccc(O)cc1)c1ccccc1 [4-HYDROXYCHALCONE] | 125 µg/mL (≈ 557 µM) | inactive | 19 mm
39 | COc1ccc(/C=C/C(=O)c2ccccc2)cc1 [4-METHOXY CHALCONE] | 500 µg/mL (≈ 2100 µM) | inactive | 0 mm
40 | COc1cc(C(=O)/C=C/c2ccc(C)cc2)cc(OC)c1OC | 500 µg/mL (≈ 1600 µM) | inactive | 0 mm
41 | O=C(/C=C/c1ccc(O)c(O)c1)c1ccccc1 | 125 µg/mL (≈ 520 µM) | inactive | 21 mm
42 | O=C(/C=C/c1ccc([N+](=O)[O-])cc1)c1ccccc1 | 250 µg/mL (≈ 987 µM) | inactive | 17 mm
43 | N#Cc1ccc(/C=C/C(=O)c2ccc(Cl)cc2)cc1 | 250 µg/mL (≈ 934 µM) | inactive | 21 mm
44 | COc1cc(C(=O)/C=C/c2ccccc2O)cc(OC)c1OC | 500 µg/mL (≈ 1590 µM) | inactive | 0 mm
45 | O=C(/C=C/c1ccc(O)cc1)c1ccc(Cl)cc1 | 125 µg/mL (≈ 483 µM) | inactive | 31 mm
46 | COc1cc(C(=O)/C=C/c2ccc([N+](=O)[O-])cc2)cc(OC)c1OC | 62.5 µg/mL (≈ 182 µM) | inactive | 0 mm
47 | COc1ccc(/C=C/C(=O)c2cc(OC)c(OC)c(OC)c2)cc1 | 500 µg/mL (≈ 1520 µM) | inactive | 0 mm
48 | CN(C)c1ccc(/C=C/C(=O)c2ccccc2)cc1 | 500 µg/mL (≈ 1990 µM) | inactive | 0 mm
49 | O=C(/C=C/C=C/c1ccccc1)/C=C/C=C/c1ccccc1 | 500 µg/mL (≈ 1750 µM) | inactive | 0 mm
50 | O=C(/C=C/c1ccccc1)c1ccc(Cl)cc1 | 500 µg/mL (≈ 2060 µM) | inactive | 0 mm
51 | COc1cc(/C=C/C(=O)c2ccc(Cl)cc2)cc(OC)c1O | 500 µg/mL (≈ 1570 µM) | inactive | 19 mm
